Data as given in ChEMBL document CHEMBL1139810, “Novel anti-infection agents: small-molecule inhibitors of bacterial transcription factors” (Bioorg Med Chem Lett, 2007).

How the values were obtained:
Escherichia coli [1] = test: Inhibition of Escherichia coli SoxS binding to DNA at 50 ug/mL
Escherichia coli [2] = test: Inhibition of Escherichia coli SoxS binding to DNA at 25 ug/mL
[3] = Inhibition of Escherichia coli SoxS binding to DNA
Staphylococcus aureus = test: Antimicrobial activity against antibiotic-susceptible Staphylococcus aureus RN450; format: functional
Escherichia coli [4] = test: Antimicrobial activity against antibiotic-susceptible Escherichia coli ML308-225; format: functional
Escherichia coli [5] = test: Reduction of colony formation in urinary tract infection mouse model assessed per gram of kidney at 10 mg/kg, ip; format: functional; details: route intraperitoneal
Escherichia coli [6] = test: Inhibition of Escherichia coli Rob binding to DNA; format: functional, organism-based
[7] = target: T1, HTH-type transcriptional regulator ExsA (Pseudomonas aeruginosa (strain ATCC 15692 / PAO1 / 1C / PRS 101 / LMG12228), UniProt P26993); test: Inhibition of Pseudomonas aeruginosa ExsA binding to DNA
T1 sequence (P26993 whole entry): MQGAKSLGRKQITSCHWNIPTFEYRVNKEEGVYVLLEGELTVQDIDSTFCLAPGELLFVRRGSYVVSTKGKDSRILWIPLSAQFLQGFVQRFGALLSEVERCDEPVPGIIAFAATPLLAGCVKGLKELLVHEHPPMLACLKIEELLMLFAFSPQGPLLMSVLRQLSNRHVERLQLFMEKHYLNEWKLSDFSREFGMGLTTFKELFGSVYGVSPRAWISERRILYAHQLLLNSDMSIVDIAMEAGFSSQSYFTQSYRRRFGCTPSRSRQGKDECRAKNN

[8] = Inhibition of Salmonella Typhimurium Rma binding to DNA; set-up: species or system Salmonella enterica subsp. enterica serovar Typhimurium
[9] = Inhibition of Escherichia coli MarA binding to DNA
Procedure, shortened: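 Binding of the 6-His-tagged Mar protein (20 nM) to biotinylated double-stranded target DNA (2 nM) was measured with test compound on streptavidin-coated wells. After washing, retained protein was read by luminescence, and inhibition appeared as signal loss. Selected compounds were also incubated with DNA and run on agarose gels to check whether they altered DNA structure.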

[10] = Inhibition of Proteus mirabilis PqrA binding to DNA

CC(=O)c1ccc2nc(-c3ccccc3)n(O)c2c1
inhibition (Escherichia coli [1]): 37%

O=C(Nc1ccc(-c2nc3ccc([N+](=O)[O-])cc3n2O)cc1)c1ccccc1
inhibition (Escherichia coli [1]): 100%
inhibition (Escherichia coli [2]): 100%
IC50 [3]: 17000 nM
MIC (Staphylococcus aureus): > 64 µg/mL
MIC (Escherichia coli [4]): > 64 µg/mL

O=[N+]([O-])c1ccc2nc(-c3ccc(Br)cc3)n(O)c2c1
inhibition (Escherichia coli [1]): 26%

CN(C)c1cccc(-c2nc3ccc([N+](=O)[O-])cc3n2O)c1
inhibition (Escherichia coli [1]): 30%

O=[N+]([O-])c1ccc2nc(-c3ccccc3)n(OCCO)c2c1
inhibition (Escherichia coli [1]): 0%

COc1ccc(C(=O)Nc2ccc(-c3nc4ccc([N+](=O)[O-])cc4n3O)cc2)cc1
IC50 [3]: 2500 nM
MIC (Staphylococcus aureus): > 64 µg/mL
MIC (Escherichia coli [4]): > 64 µg/mL
CFU (Escherichia coli [5]): 1

O=C(Nc1ccc(-c2nc3ccc([N+](=O)[O-])cc3n2O)cc1)c1ccc(F)cc1
IC50 [3]: 2800 nM
MIC (Staphylococcus aureus): > 64 µg/mL
MIC (Escherichia coli [4]): > 64 µg/mL
IC50 (Escherichia coli [6]): 4700 nM
IC50 [7]: 4000 nM
IC50 [8]: 4900 nM

Nc1ccccc1-c1nc2ccc([N+](=O)[O-])cc2n1O
inhibition (Escherichia coli [1]): 2%

Nc1ccc(-c2nc3ccc([N+](=O)[O-])cc3n2O)cc1
inhibition (Escherichia coli [1]): 80%

COc1ccc2nc(-c3ccccc3)n(O)c2c1
inhibition (Escherichia coli [1]): 0%

CC(=O)Nc1cccc(-c2nc3ccc([N+](=O)[O-])cc3n2O)c1
inhibition (Escherichia coli [1]): 32%

NCCOn1c(-c2ccccc2)nc2ccc([N+](=O)[O-])cc21
inhibition (Escherichia coli [1]): 0%

CCOC(=O)COn1c(-c2ccccc2)nc2ccc([N+](=O)[O-])cc21
inhibition (Escherichia coli [1]): 0%

N#Cc1ccc2nc(-c3ccccc3)n(O)c2c1
inhibition (Escherichia coli [1]): 30%

O=C(O)CCOn1c(-c2ccccc2)nc2ccc([N+](=O)[O-])cc21
inhibition (Escherichia coli [1]): 0%

O=[N+]([O-])c1ccc2nc(-c3ccccc3)n(O)c2c1
inhibition (Escherichia coli [1]): 38%

CC(C)(C)c1ccc2nc(-c3ccccc3)n(O)c2c1
inhibition (Escherichia coli [1]): 0%

O=C(O)c1ccc2nc(-c3ccccc3)n(O)c2c1
inhibition (Escherichia coli [1]): 12%

On1c(-c2ccccc2)nc2ccc(C(F)(F)F)cc21
inhibition (Escherichia coli [1]): 26%

CC(=O)Nc1ccccc1-c1nc2ccc([N+](=O)[O-])cc2n1O
inhibition (Escherichia coli [1]): 31%

CN(C)c1ccc2nc(-c3ccccc3)n(O)c2c1
inhibition (Escherichia coli [1]): 28%

O=[N+]([O-])c1ccc2nc(-c3ccc(O)cc3)n(O)c2c1
inhibition (Escherichia coli [1]): 35%

N#CCOn1c(-c2ccccc2)nc2ccc([N+](=O)[O-])cc21
inhibition (Escherichia coli [1]): 12%

On1c(-c2ccccc2)nc2ccc(F)cc21
inhibition (Escherichia coli [1]): 26%

On1c(-c2ccccc2)nc2ccccc21
inhibition (Escherichia coli [1]): 0%

CS(=O)(=O)c1ccc2nc(-c3ccccc3)n(O)c2c1
inhibition (Escherichia coli [1]): 35%

COn1c(-c2ccccc2)nc2ccc([N+](=O)[O-])cc21
inhibition (Escherichia coli [1]): 17%

NC(=O)c1ccc2nc(-c3ccccc3)n(O)c2c1
inhibition (Escherichia coli [1]): 14%

CC(=O)Nc1ccc(-c2nc3ccc([N+](=O)[O-])cc3n2O)cc1
inhibition (Escherichia coli [1]): 100%
inhibition (Escherichia coli [2]): 58%

Nc1cccc(-c2nc3ccc([N+](=O)[O-])cc3n2O)c1
inhibition (Escherichia coli [1]): 60%

O=C(NCc1ccc(-c2nc3ccc([N+](=O)[O-])cc3n2O)cc1)c1ccccc1
inhibition (Escherichia coli [1]): 44%

Cc1ccc(C(=O)Nc2ccc(-c3nc4ccc([N+](=O)[O-])cc4n3O)cc2)cc1
IC50 [3]: 10000 nM
MIC (Staphylococcus aureus): > 64 µg/mL
MIC (Escherichia coli [4]): > 64 µg/mL

COc1ccc(-c2nc3ccc([N+](=O)[O-])cc3n2O)cc1
inhibition (Escherichia coli [1]): 12%

O=[N+]([O-])c1ccc2nc(-c3ccc(Oc4ccccc4)cc3)n(O)c2c1
inhibition (Escherichia coli [1]): 14%

C/C(=N/O)c1ccc2nc(-c3ccccc3)n(O)c2c1
inhibition (Escherichia coli [1]): 38%

CN(C)c1ccc(-c2nc3ccc([N+](=O)[O-])cc3n2O)cc1
inhibition (Escherichia coli [1]): 75%

O=C(O)COn1c(-c2ccccc2)nc2ccc([N+](=O)[O-])cc21
inhibition (Escherichia coli [1]): 14%

O=C(Nc1ccc(-c2nc3ccc([N+](=O)[O-])cc3n2O)cc1)c1cccc(Cl)c1
IC50 [3]: 3400 nM
MIC (Staphylococcus aureus): > 64 µg/mL
MIC (Escherichia coli [4]): > 64 µg/mL

CN(C)c1ccc(C(=O)Nc2ccc(-c3nc4ccc([N+](=O)[O-])cc4n3O)cc2)cc1
IC50 [3]: 820 nM
MIC (Staphylococcus aureus): > 64 µg/mL
MIC (Escherichia coli [4]): > 64 µg/mL
IC50 [9]: 1200 nM
IC50 (Escherichia coli [6]): 1300 nM
IC50 [7]: 1900 nM
IC50 [8]: 1800 nM
IC50 [10]: 1400 nM
CFU (Escherichia coli [5]): 0.5

CCCOn1c(-c2ccccc2)nc2ccc([N+](=O)[O-])cc21
inhibition (Escherichia coli [1]): 0%
